ROMK primary: modulates human ROMK potassium channel activity. AID 1918. B-score at 10 µM. Tet-inducible ROMK, thallium flux fluorescence; actives lie on both sides. P48048. hit rate 2% among 130,000;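 active = signal ratio slope over the read window, or its plate-corrected B-score, at least 3 SD from the plate mean, either direction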;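 also: B-score of the F/F0 ratio slope over 7 to 12 s after thallium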
MT stabilizer: microtubule stabilization, imaging screen; hit rate 0.83% among 200,000; HeLa tubulin immunostaining HCS, 24 h; share of cells brighter than vehicle mean+2SD; AID 2205; % tubulin-high responders, % at 10 µM;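 active = plate Z-score above 3 for both tubulin-high and condensed-nucleus cell shares, with cell loss under 80%, at 10 µM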;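 also: anti alpha tubulin signal scored within the nucleus-defined area of each cell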
Redox H2O2 prof: compounds producing H2O2 with reducing agent – biochemical, NIH compound library profiling, artefact control for MLSCN library redox annotation, primary screen. DTT-dependent redox cycling H2O2, phenol red/HRP absorbance; 100% = 100 µM peroxide control, 0% = buffer. activation, % at 10 µM. hit rate 0.03% among 200,000. AID 878;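 active = activation of at least 50% relative to the plate's high and low controls in the primary single-dose screen; inactive = activation below 50%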;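 also: compound incubated with DTT at 0.8 mM final as the reducing agent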
b-catenin transl: modulators of beta-catenin nuclear translocation. HeLa beta-catenin nuclear translocation, immunofluorescence imaging. nuclear translocation activity, % at 5 µM. hit rate 0.3% among 190,000. AID 1665;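 active = nuclear translocation activity above 50% at 5 µM, with a well cell count of 50 or more; inconclusive = wells under 50 cells across six images, flagged as toxic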;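 also: per-cell ratio of nuclear to cytoplasmic median beta-catenin stain intensity; plate controls were DMSO negative control for no effect and GSK-3 inhibitor IX positive control for full effect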
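test system = HeLa cells, endogenous beta-catenin | dosing = single 5 µM dose plus 0.02–20 µM confirmation series | times = compound treatment 24 h, 37°C, 5% CO2 | technique = beta-catenin immunofluorescence imaging with DAPI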
Cl transport mod: modulators of human KCC2 chloride dependent transport. Q9H2X9. KCC2 cells, thallium flux FluoZin-2 fluorescence. B-score of Tl+ flux slope (higher = more flux/activation; lower = inhibition) at 10 µM. hit rate 2.2% among 190,000. AID 1456;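 active = thallium flux slope and its plate-corrected score both differing from the plate sample mean at a set confidence after two filtering rounds, in either direction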;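 also: slope of fluorescence scaled to starting intensity during 10 to 20 s after thallium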
Target sequence (Q9H2X9 whole entry, looked up): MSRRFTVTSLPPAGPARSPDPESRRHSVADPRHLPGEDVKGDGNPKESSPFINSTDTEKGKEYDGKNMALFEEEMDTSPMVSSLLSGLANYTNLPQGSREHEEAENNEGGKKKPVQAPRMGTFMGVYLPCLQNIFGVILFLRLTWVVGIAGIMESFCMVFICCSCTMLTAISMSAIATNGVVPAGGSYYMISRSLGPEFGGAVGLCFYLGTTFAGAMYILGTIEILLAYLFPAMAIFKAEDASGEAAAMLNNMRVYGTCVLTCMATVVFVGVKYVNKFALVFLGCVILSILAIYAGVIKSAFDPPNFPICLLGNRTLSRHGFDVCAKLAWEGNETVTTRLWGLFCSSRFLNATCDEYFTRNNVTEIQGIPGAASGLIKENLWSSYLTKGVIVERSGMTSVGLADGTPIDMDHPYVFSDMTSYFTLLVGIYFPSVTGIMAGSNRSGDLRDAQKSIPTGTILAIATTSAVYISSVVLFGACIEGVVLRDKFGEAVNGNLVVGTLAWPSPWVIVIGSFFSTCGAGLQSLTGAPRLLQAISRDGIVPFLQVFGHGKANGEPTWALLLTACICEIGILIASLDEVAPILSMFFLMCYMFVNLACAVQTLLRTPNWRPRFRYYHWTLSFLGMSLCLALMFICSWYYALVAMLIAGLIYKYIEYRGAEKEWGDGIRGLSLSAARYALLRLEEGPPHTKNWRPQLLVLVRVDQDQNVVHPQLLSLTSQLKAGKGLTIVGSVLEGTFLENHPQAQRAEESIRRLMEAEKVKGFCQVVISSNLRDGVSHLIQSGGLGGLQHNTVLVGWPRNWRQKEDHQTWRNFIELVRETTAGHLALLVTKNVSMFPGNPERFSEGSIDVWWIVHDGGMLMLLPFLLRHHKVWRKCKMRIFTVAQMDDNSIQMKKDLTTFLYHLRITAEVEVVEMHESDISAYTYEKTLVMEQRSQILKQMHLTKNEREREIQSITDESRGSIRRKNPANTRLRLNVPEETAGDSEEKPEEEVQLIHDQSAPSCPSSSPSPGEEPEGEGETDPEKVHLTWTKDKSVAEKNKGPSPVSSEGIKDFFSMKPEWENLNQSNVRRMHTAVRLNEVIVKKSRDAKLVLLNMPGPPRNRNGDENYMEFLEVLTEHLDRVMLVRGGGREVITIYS
KCC2 sec1: KCC2 (human) modulation, secondary assay; hit rate 15% among 3,700; shares compounds with Cl transport mod; AID 1713; normalised thallium flux (F/F0 slope) at 10 µM; HEK293-KCC2, thallium flux, FluoZin2 fluorescence; active compounds read high;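 active = thallium flux slope above the same plate's solvent-only control mean plus 3 SD; inconclusive = the two replicate wells disagree; inactive = no significant difference from solvent-only control wells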
KCC2 bumet counter: thallium flux despite bumetanide block in KCC2 cells, secondary assay 3; normalized thallium flux at 10 µM; hit rate 49% among 3,700; shares compounds with Cl transport mod; HEK293-KCC2 + bumetanide/ouabain, thallium flux FluoZin2; active compounds read high; AID 1714;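 active = thallium entry rate above the same plate's blocked-transporter control wells by more than 3 SD; inconclusive = the two repeat wells disagree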;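 also: raw slope of fluorescence over initial fluorescence between 10 and 20 s after thallium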
KCC2 secondary2: confirmation of human KCC2 transport modulators. shares compounds with Cl transport mod. HEK293-KCC2, thallium flux FluoZin2 fluorescence; actives lie on both sides; F/F0 rise rate, 10–20 s post-thallium. normalized thallium flux at 10 µM. hit rate 23% among 3,700. AID 1715;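 active = thallium flux slope more than 3 SD above or below the plate's solvent-only control mean, mostly below; inconclusive = the two repeat wells disagreed; inactive = no significant shift from solvent-only controls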;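 also: raw slope with 0.1% DMSO as baseline and bumetanide as block control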
HEK counter1: acts in parental HEK cells, KCC2 counter-screen | thallium flux rate (normalised fluorescence) at 10 µM | HEK293 parental cells, thallium flux FluoZin2, ouabain; baseline-ratio fluorescence slope, 10–20 s after thallium | shares compounds with Cl transport mod | hit rate 46% among 3,700;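 active = thallium flux rate significantly above the same plate's solvent-only control wells, beyond their mean plus 3 SD; inconclusive = the two replicate wells gave conflicting results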
KCC2 ouabain: KCC2 (human) modulation, ouabain retest; hit rate 48% among 3,700; HEK293-KCC2, thallium flux FluoZin2 fluorescence; bidirectional: low = inhibitor, high = activator; raw Tl+ flux slope (below DMSO = inhibition, above = activation) at 10 µM; shares compounds with Cl transport mod; AID 1717;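 active = thallium flux slope beyond 3 SD from same-plate DMSO control mean in most replicates, usually higher, sometimes lower; inconclusive = repeat tests gave conflicting results; inactive = no significant difference from controls in most replicates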;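 also: slope of initial-normalized fluorescence between seconds 10 and 20 after thallium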
HEK counter2: acts in parental HEK cells, second KCC2 counter-screen; hit rate 33% among 3,700; thallium flux slope at 10 µM; shares compounds with Cl transport mod; HEK293 parental, thallium flux FluoZin-2 fluorescence slope;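 active = thallium flux slope above the same plate's solvent-control mean plus 3 SD in both duplicate wells; inconclusive = duplicate wells that disagreed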;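 also: run without ouabain in cells lacking the KCC2 cotransporter; slope of fluorescence scaled to its starting value between 10 and 20 s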
Starred values were filed as active, the others as inactive; u = inconclusive; x = no result given. This is a sample that favours compounds with a hit; in the whole collection about 3.7% have one here.

SMILES | ROMK primary | MT stabilizer | Redox H2O2 prof | b-catenin transl | Cl transport mod | KCC2 sec1 | KCC2 bumet counter | KCC2 secondary2 | HEK counter1 | KCC2 ouabain | HEK counter2
c1ccc(Cn2c[n+](Cc3ccccc3)cn2)cc1 | x | x | x | -1 | 0.16 | x | x | x | x | x | x
COC(=O)c1cc(C(=O)Nc2nnc(C3CC3)s2)cc([N+](=O)[O-])c1 | 0.13 | 4 | 0 | 3 | -1.6 | x | x | x | x | x | x
Cn1c(CSCc2ccc(F)cc2)nnc1SCC(=O)Nc1nccs1 | -2.1 | 4 | 2 | 0 | 0.75 | x | x | x | x | x | x
Cc1ccc(NS(=O)(=O)c2ccc(Br)s2)cc1S(=O)(=O)N1CCOCC1 | -0.72 | 2 | 0 | 0 | -0.79 | x | x | x | x | x | x
CCC(=O)Nc1cccc(C(=O)OCc2cccc([N+](=O)[O-])c2)c1 | -1.2 | 5 | -1 | 0 | 0.18 | x | x | x | x | x | x
S=C(Nc1ccccc1)Nc1nc2ccccc2n1CCOc1ccccc1 | 0.28 | 30* | 0 | 2 | 29* | 0.011* | 0.059* | 0.029 | 0.017* | 0.036* | u
O=C(O)c1cccc(Nc2nc(Nc3ccccc3)nc(N3CCCC3)n2)c1 | x | 3 | 0 | 0 | -3* | 0.0084 | 0.0057 | 0.029 | u | 0.029* | u
O=C(/C=C/c1ccco1)NC(=S)Nc1ccccc1N1CCOCC1 | -0.93 | 1 | 2 | 1 | -0.75 | x | x | x | x | x | x
COc1ccc(OC)c(-c2csc(NC(=O)c3ccc4c(c3)OCO4)n2)c1 | -0.018 | 3 | -2 | 0 | 6.7* | 0.01 | 0.0053 | 0.033 | 0.0083 | 0.02 | 0.01
NC(=O)CSc1nnc(CCc2nc3ccccc3[nH]2)n1-c1ccccc1 | 0.32 | 4 | 0 | x | -0.05 | x | x | x | x | x | x
COc1cccc(/C=N/NC(=O)CSc2cccc3cccnc23)c1 | -1.7 | x | x | 0 | 28* | 0.011 | 0.03* | 0.035 | u | 0.03* | 0.012
CCCCNC(=O)[C@H](CSCc1ccccc1)N1Cc2ccccc2C1=O | -2 | 5 | 1 | -1 | -2.6* | u | 0.0055 | 0.032 | 0.0078 | 0.017* | 0.01
O=C1C2C(C(=O)N1/N=C/c1cccc([N+](=O)[O-])c1)C1C=CC2C12CC2 (configuration not stated) | -0.89 | 3 | -1 | x | 0.052 | x | x | x | x | x | x
COc1cc(/C=C/c2noc(-c3ccccc3O)n2)ccc1OC(C)=O | -0.37 | x | x | 0 | -5.5* | 0.0087 | 0.0069 | 0.03 | 0.0069 | 0.021 | 0.0088
O=C(O)c1ccc(CSc2nnc(COc3ccc(Cl)cc3Cl)o2)cc1 | x | 3 | -1 | x | -3.1* | 0.0061 | u | 0.027 | 0.0067 | 0.017 | 0.0095
O=C(O)CCn1c(SCc2ccccc2)nc2ccccc21 | 0.094 | 2 | 2 | -1 | -4.2* | 0.0079 | 0.0059 | 0.035 | 0.0072 | 0.015* | 0.01
CC(=O)Oc1ccc(C(c2ccc(OC(C)=O)cc2)c2ccccn2)cc1 | x | 3 | 0 | -1 | 31* | u | 0.047* | 0.056* | 0.028* | 0.047* | 0.027*
O=C(Nc1cc(=O)[nH]c2nc(-c3ccccc3)nn12)c1ccccc1Cl | -0.56 | x | x | 0 | -3.2* | 0.0081 | 0.0066 | 0.03 | 0.0068 | u | u
NNc1nc2sc3c(c2c(=O)n1Cc1ccccc1)CCC3 | -1.1 | x | x | -2 | 4.1* | 0.012 | 0.017* | 0.037 | u | u | 0.012
CC(CCc1ccccc1)NC(=O)Cc1ccccc1 (configuration not stated) | x | 2 | 0 | 2 | -0.34 | x | x | x | x | x | x
CCCn1c(=N)n(CC(O)COc2ccc(C)cc2)c2ccccc21 (configuration not stated) | x | x | x | -4 | -0.68 | x | x | x | x | x | x
Cc1ccc(S(=O)(=O)/N=C(/NC(=S)Nc2cccc(C)c2)c2ccccc2)cc1 | -0.019 | 2 | 2 | -1 | 20* | 0.0062 | 0.03* | 0.042* | 0.022* | 0.035* | 0.024*
COc1cccc(C(=O)Nc2sc(C(C)C)cc2C(N)=O)c1OC | x | x | x | -1 | -1.1 | x | x | x | x | x | x
CC1CCC2(CC1)NC(CO)(CO)CO2 (configuration not stated) | x | 2 | -3 | -2 | -1.2 | x | x | x | x | x | x
Cc1nnc(SCC(=O)c2cc(C)n(-c3ccc4c(c3)OCO4)c2C)s1 | x | 5 | -3 | 3 | -3.3* | u | 0.0031* | 0.032 | u | 0.022 | 0.0094
SMILES | ROMK primary | MT stabilizer | Redox H2O2 prof | b-catenin transl | Cl transport mod | KCC2 sec1 | KCC2 bumet counter | KCC2 secondary2 | HEK counter1 | KCC2 ouabain | HEK counter2
Fc1cccc(CN2CCN(Cc3nc(CCc4ccccc4)no3)CC2)c1 | x | 4 | -1 | -1 | -0.29 | x | x | x | x | x | x
Fc1cccc(Cl)c1CSc1nnc(CNc2ccccc2)o1 | 0.055 | 2 | 1 | -1 | -3.5* | 0.015 | 0.0029 | 0.026 | 0.0058* | 0.014* | u
C/C(=N\NC(=S)NC1CCCCC1)c1ccc(Cl)c(Cl)c1 | x | x | x | -1 | 0.28 | x | x | x | x | x | x
COc1ccc(Cl)cc1C(=O)CSc1nc(N)cc(N)n1 | 0.58 | 4 | -1 | -3 | -8.7* | 0.0075 | 0.0057 | 0.029 | 0.0064 | 0.027 | 0.01
CCOC(=O)Cn1nnnc1CN(Cc1ccc(OC)cc1)Cc1cc2cc(C)ccc2[nH]c1=O | x | 2 | 3 | 1 | -0.16 | x | x | x | x | x | x
CC(C)(C)OC(=O)N1CCN(c2ccc(NC(=O)Cn3nnc(-c4ccccc4)n3)cc2)CC1 | 0.41 | 5 | 0 | 0 | 1.9 | x | x | x | x | x | x
CCOC(=O)Cn1c(=NC(=O)c2ccc([N+](=O)[O-])s2)sc2ccccc21 | -0.03 | 4 | 1 | 0 | 0.49 | x | x | x | x | x | x
O=C(CCc1ccccc1)NNC(=S)NC(=O)c1ccccc1 | 0.75 | 4 | -4 | -2 | 10* | 0.025* | 0.061* | 0.037 | 0.03* | 0.051* | 0.015*
